Data from ChEMBL document CHEMBL1781898, “Orally active achiral N-hydroxyformamide inhibitors of ADAM-TS4 (aggrecanase-1) and ADAM-TS5 (aggrecanase-2) for the treatment of osteoarthritis” (Bioorg Med Chem Lett, 2011).

What was measured:
[1] = target: T1, Collagenase 3 (Homo sapiens, UniProt P45452); experiment: Inhibition of recombinant human MMP-13 assessed as substrate cleavage after 20 hrs by fluorescence assay
Outline: (§1)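 Enzyme inhibition IC50s derived from at least six measurements, standard errors normally <5% within an assay; a standard compound run to keep assay-to-assay variability within twofold.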

[2] = target: Cytochrome P450 3A4 (Homo sapiens, UniProt P08684); experiment: Inhibition of CYP3A4; type: ADME
Outline: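 Inhibition of cytochrome P450 isoforms 1A2, 2C9, 2C19, 2D6 and 3A4, reported as pIC50.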

[3] = target: Matrix metalloproteinase-14 (Homo sapiens, UniProt P50281); experiment: Inhibition of recombinant human MMP-14 assessed as substrate cleavage after 20 hrs by fluorescence assay; outline: as §1
[4] = target: T2, Interstitial collagenase (Homo sapiens, UniProt P03956); experiment: Inhibition of recombinant human MMP-1 assessed as substrate cleavage after 20 hrs by fluorescence assay; outline: as §1
T2 sequence (P03956 whole entry): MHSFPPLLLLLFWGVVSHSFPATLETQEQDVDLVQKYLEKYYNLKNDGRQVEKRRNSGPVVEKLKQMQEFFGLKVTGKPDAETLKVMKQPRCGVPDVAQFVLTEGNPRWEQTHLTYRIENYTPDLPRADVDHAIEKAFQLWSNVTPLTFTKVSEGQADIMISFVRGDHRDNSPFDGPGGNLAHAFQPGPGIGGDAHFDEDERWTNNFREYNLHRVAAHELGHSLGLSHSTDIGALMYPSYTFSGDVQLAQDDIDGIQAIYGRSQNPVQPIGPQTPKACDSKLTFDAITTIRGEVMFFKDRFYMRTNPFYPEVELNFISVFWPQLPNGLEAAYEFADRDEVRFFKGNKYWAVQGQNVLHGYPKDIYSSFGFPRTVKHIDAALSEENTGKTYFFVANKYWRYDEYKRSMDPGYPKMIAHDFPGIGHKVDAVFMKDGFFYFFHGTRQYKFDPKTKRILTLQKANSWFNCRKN

[5] = target: T3, A disintegrin and metalloproteinase with thrombospondin motifs 4 (Homo sapiens, UniProt O75173); experiment: Inhibition of ADAMTS-4 assessed as substrate cleavage after 16 hrs by fluorescence assay; outline: as §1
T3 sequence (O75173 whole entry): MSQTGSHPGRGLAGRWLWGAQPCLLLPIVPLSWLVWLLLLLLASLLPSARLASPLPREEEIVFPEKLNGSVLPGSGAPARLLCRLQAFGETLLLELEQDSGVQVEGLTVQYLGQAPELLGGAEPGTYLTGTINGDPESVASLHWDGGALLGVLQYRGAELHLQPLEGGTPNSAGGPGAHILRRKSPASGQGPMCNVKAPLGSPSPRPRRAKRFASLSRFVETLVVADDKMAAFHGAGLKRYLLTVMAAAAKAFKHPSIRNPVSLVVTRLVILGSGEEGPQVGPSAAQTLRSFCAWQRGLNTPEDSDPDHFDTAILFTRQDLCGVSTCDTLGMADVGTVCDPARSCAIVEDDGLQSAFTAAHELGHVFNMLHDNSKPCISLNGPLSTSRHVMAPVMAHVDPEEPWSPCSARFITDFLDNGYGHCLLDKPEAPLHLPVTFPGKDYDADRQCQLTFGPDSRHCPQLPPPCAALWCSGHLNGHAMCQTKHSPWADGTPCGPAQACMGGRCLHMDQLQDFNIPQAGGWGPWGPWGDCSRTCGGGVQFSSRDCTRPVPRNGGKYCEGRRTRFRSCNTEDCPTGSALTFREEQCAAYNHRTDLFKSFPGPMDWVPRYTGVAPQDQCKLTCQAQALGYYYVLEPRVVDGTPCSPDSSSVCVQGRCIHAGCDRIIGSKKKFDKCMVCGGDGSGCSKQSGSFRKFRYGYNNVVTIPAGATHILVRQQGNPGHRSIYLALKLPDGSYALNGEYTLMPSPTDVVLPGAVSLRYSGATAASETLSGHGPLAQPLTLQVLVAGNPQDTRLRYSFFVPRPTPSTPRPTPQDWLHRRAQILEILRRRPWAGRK

[6] = target: 72 kDa type IV collagenase (Homo sapiens, UniProt P08253); experiment: Inhibition of recombinant human MMP-2 assessed as substrate cleavage after 20 hrs by fluorescence assay; outline: as §1
[7] = target: Matrix metalloproteinase-9 (Homo sapiens, UniProt P14780); experiment: Inhibition of recombinant human MMP-9 assessed as substrate cleavage after 20 hrs by fluorescence assay; outline: as §1
[8] = target: T4, A disintegrin and metalloproteinase with thrombospondin motifs 5 (Homo sapiens, UniProt Q9UNA0); experiment: Inhibition of ADAMTS-5 assessed as substrate cleavage after 16 hrs by fluorescence assay; outline: as §1
T4 sequence (Q9UNA0 whole entry): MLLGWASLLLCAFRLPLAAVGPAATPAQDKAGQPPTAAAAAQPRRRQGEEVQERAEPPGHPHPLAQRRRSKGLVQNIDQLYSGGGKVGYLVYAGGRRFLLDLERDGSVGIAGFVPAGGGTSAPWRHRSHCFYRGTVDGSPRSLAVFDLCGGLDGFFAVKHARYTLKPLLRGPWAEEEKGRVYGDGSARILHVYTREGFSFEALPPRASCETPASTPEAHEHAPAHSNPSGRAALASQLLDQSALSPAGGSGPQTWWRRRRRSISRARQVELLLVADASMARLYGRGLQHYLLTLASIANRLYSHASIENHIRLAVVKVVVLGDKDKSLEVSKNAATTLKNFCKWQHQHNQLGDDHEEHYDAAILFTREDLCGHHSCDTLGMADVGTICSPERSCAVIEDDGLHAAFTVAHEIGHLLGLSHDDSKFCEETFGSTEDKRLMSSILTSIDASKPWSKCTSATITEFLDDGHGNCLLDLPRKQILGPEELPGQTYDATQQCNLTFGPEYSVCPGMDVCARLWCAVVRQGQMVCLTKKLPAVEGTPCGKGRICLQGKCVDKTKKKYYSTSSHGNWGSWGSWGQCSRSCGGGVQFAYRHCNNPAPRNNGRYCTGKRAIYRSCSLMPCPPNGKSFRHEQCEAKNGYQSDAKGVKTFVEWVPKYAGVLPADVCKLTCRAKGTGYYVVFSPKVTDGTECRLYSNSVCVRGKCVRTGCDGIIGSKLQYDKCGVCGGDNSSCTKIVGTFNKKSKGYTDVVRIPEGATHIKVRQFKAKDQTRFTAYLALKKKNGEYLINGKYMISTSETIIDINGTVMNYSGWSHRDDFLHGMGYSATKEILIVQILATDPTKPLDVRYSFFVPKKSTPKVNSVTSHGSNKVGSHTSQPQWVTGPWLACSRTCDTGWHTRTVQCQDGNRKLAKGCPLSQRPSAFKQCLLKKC

[9] = Intrinsic clearance in human liver microsomes; type: ADME, Microsome
Outline: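 Human liver microsome metabolism; intrinsic clearance expressed as μL/min/mg, reported as mean of eight separate experiments.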

[10] = target: T1, Collagenase 3; experiment: Inhibition of recombinant human MMP-13 assessed as substrate cleavage at 15 uM after 20 hrs by fluorescence assay
[11] = Clearance in rat at 2 mg/kg, iv; type: ADME, organism-based; design: dose 2 mg/kg, route intravenous; conditions: in vivo
Outline: (§2)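 Rat iv PK: 2 mg/kg iv, n = 2 animals; clearance, half-life and Vdss determined.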

[12] = Volume of distribution at steady state in rat at 2 mg/kg, iv; type: ADME, organism-based; design: dose 2 mg/kg, route intravenous; conditions: in vivo, read-out: Vdss; outline: as §2
[13] = Half life in rat at 2 mg/kg, iv; type: ADME, organism-based; design: dose 2 mg/kg, route intravenous; conditions: in vivo; outline: as §2

Sequence of Matrix metalloproteinase-9 (P14780 whole entry): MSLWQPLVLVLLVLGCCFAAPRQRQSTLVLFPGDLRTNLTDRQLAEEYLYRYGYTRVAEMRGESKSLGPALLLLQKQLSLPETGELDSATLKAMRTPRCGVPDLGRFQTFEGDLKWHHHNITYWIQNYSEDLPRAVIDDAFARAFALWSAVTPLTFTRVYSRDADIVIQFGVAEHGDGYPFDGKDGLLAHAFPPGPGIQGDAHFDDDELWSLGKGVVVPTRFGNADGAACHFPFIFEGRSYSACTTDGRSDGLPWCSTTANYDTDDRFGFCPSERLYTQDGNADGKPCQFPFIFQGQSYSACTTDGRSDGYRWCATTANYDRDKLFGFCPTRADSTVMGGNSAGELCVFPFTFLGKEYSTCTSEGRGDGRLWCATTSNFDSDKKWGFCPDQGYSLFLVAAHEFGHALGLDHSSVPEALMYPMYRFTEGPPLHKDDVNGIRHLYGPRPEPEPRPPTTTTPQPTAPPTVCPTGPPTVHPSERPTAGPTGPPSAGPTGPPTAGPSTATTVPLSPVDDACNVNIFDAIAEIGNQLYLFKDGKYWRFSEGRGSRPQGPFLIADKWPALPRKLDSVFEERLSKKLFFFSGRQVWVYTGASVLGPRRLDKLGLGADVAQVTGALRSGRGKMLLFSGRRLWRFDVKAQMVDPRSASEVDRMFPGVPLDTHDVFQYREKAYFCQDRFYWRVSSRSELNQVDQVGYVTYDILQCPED
Sequence of Cytochrome P450 3A4 (P08684 whole entry, canonical isoform): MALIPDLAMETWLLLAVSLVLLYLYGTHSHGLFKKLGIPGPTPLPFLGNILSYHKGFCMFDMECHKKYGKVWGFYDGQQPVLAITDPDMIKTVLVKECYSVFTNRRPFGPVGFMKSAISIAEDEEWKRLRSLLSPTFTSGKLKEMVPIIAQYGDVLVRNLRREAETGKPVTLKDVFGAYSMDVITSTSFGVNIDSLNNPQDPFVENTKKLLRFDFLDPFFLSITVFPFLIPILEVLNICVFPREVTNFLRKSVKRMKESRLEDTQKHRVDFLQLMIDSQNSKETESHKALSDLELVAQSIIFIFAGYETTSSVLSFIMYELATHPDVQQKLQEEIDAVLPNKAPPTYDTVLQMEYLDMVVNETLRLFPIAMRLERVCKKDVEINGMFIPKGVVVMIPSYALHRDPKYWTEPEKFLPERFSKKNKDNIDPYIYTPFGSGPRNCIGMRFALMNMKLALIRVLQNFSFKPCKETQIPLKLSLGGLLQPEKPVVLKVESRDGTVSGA
Sequence of 72 kDa type IV collagenase (P08253 whole entry): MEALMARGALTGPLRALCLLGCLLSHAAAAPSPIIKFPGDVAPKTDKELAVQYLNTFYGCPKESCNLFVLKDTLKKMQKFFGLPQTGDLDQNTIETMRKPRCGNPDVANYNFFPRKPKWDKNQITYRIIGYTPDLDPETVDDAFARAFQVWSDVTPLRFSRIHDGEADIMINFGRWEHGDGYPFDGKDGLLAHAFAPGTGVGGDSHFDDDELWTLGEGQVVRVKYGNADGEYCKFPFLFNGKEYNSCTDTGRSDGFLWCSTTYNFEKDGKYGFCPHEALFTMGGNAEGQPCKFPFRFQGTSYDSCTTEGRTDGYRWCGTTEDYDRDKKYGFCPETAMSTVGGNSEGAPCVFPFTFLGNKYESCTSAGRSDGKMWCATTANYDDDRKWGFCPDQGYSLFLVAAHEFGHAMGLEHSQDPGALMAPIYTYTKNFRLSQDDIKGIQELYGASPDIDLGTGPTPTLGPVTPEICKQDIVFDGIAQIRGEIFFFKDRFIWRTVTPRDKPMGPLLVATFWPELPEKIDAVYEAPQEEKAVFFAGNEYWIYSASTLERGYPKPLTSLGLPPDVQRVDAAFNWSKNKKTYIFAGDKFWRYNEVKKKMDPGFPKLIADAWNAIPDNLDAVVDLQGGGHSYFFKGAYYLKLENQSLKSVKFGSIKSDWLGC

IC50 [1] [µM] | IC50 [2] [µM] | IC50 [3] [µM] | IC50 [4] [µM] | IC50 [5] [µM] | IC50 [6] [µM] | IC50 [7] [µM] | IC50 [8] [µM] | microsomal CLint [9] [µL/min/mg] | inhibition [10] [%] | clearance [11] [mL/min/kg] | Vd [12] [L/kg] | half-life [13] [h] | SMILES
0.154 | 1 | 0.226 | > 10 | – | – | – | – | – | – | – | – | – | CC(CS(=O)(=O)N1CCN(c2ccc(F)cc2)CC1)N(O)C=O (racemic)
0.57 | > 10 | 2.9 | > 6.7 | 0.53 | – | – | – | – | – | – | – | – | CN1CCC(CS(=O)(=O)N2CCN(c3ccc(F)cc3)CC2)(N(O)C=O)CC1
> 10 | > 10 | > 10 | > 10 | 0.019 | > 10 | > 10 | 1.2 | < 2 | – | – | – | – | Cc1noc(C)c1CCC1CCN(S(=O)(=O)CC2(N(O)C=O)CCN(C)CC2)CC1
– | > 10 | – | – | 0.021 | – | – | – | – | 97 | – | – | – | O=CN(O)C1(CS(=O)(=O)N2CCN(c3ccc(F)cc3)CC2)CCOCC1
> 10 | – | > 10 | > 10 | 0.013 | > 10 | > 10 | 0.45 | 8.5 | – | 18 | 2 | 6.3 | Cc1nsc(C)c1CCC1CCN(S(=O)(=O)CC2(N(O)C=O)CCOCC2)CC1
> 10 | > 10 | > 10 | > 10 | 0.0097 | > 10 | > 10 | 0.25 | 12 | – | – | – | – | Cc1noc(C)c1CCC1CCN(S(=O)(=O)CC2(N(O)C=O)CCOC(C)(C)C2)CC1 (configuration not stated)
> 10 | > 10 | > 10 | > 10 | 0.01 | > 10 | > 10 | 0.27 | 65 | – | – | – | – | Cc1noc(C)c1CCC1CCN(S(=O)(=O)CC2(N(O)C=O)CCN(C(=O)C3CCC3)CC2)CC1
1.4 | > 10 | 1.4 | > 10 | 0.092 | – | – | – | – | – | – | – | – | CC(C)(CS(=O)(=O)N1CCN(c2ccc(F)cc2)CC1)N(O)C=O
0.94 | – | 3.1 | > 10 | 0.0045 | 1.3 | 3.1 | 0.069 | < 2 | – | 15 | 2 | – | Cc1cc(F)ccc1CCC1CCN(S(=O)(=O)CC2(N(O)C=O)CCOCC2)CC1
> 10 | > 10 | > 10 | > 10 | 0.02 | > 10 | > 10 | 0.41 | 13 | – | – | – | – | Cc1noc(C)c1CCC1CCN(S(=O)(=O)CC2(N(O)C=O)CCC(F)(F)CC2)CC1
1.1 | – | 2.9 | > 10 | 0.1 | 1.1 | 8.5 | 0.58 | 3.8 | – | – | – | – | Cc1cccnc1CCC1CCN(S(=O)(=O)CC2(N(O)C=O)CCOCC2)CC1
1.7 | – | > 10 | > 10 | 0.0058 | 3.3 | > 10 | 0.53 | 2 | – | – | – | – | Cc1cc(S(C)(=O)=O)ccc1CCC1CCN(S(=O)(=O)CC2(N(O)C=O)CCOCC2)CC1
5.9 | – | > 7.2 | > 10 | 0.11 | 3.5 | > 10 | 0.63 | 3.4 | – | – | – | – | Cc1ccncc1CCC1CCN(S(=O)(=O)CC2(N(O)C=O)CCOCC2)CC1
46 | – | > 100 | > 10 | 0.018 | 61 | > 100 | 3.4 | 4.3 | – | 20 | 2 | 4 | Cc1cc(CCC2CCN(S(=O)(=O)CC3(N(O)C=O)CCOCC3)CC2)c(C)cn1
– | 1.9 | – | – | 0.091 | – | – | – | – | 81 | – | – | – | O=CN(O)C1(CS(=O)(=O)N2CCN(c3ccc(F)cc3)CC2)CCC1
> 10 | – | > 10 | > 10 | 0.011 | > 10 | > 10 | 0.48 | 31 | – | – | – | – | Cc1noc(C)c1CCC1CCN(S(=O)(=O)CC2(N(O)C=O)CCN(C(=O)N3CCC3)CC2)CC1
> 0.6 | – | > 0.77 | > 10 | 0.0056 | 0.62 | > 1.8 | 0.031 | < 2 | – | – | – | – | Cc1ccccc1CCC1CCN(S(=O)(=O)CC2(N(O)C=O)CCOCC2)CC1
> 10 | > 10 | > 10 | > 10 | 0.016 | > 10 | > 10 | 0.27 | 4.9 | – | – | – | – | Cc1noc(C)c1CCC1CCN(S(=O)(=O)CC2(N(O)C=O)CCS(=O)(=O)CC2)CC1
